Reference: ChEMBL document CHEMBL3877264, “Quinolidene-rhodanine conjugates: Facile synthesis and biological evaluation” (Eur J Med Chem, 2017)
In brackets after ≈: the same amount, converted by molar mass.

How the values were obtained:
[1] = tested on: Mycobacterium tuberculosis; test: Growth inhibition of Mycobacterium tuberculosis H37Ra ATCC 25177 at active stage at 6.25 ug/ml measured after 8 days by XTT dye based two fold dilution method relative to control; assay type: functional; details: H37Ra ATCC 25177, 192 h, read-out: GI
Procedure, shortened: (§1)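 MTB H37Ra was grown in Dubos medium, then exposed in Mycobacterium pheli minimal medium (pH 6.6) to compounds dissolved in DMSO. The assay ended on day 8 (active) or day 12 (dormant). Viable cells were measured by XTT reduction menadione assay at 470 nm, blank-corrected, relative to vehicle control. Triplicates were expressed as mean ± SD. MIC came from dose-response curves.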

[2] = tested on: Mycobacterium tuberculosis; test: Growth inhibition of Mycobacterium bovis BCG ATCC 35743 at dormant stage at 30 ug/ml measured after 12 days by nitrate reductase dye based two fold dilution method relative to control; assay type: functional; details: BCG str. ATCC 35743, 288 h, read-out: GI
Procedure, shortened: (§2)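 M. bovis BCG was grown in Dubos medium and assayed in Mycobacterium pheli minimal medium (pH 6.6), with compounds from DMSO stocks. Incubation lasted 8 days for active and 12 days for dormant cultures. Viability was read by nitrate reductase at 540 nm against cell-free blanks, with vehicle set as 100% growth. Primary screen was at 30, 10 and 3 µg/ml, in triplicate, mean ± SD. MIC was taken from dose-response curves.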

Escherichia coli [3] = test: Growth inhibition of Escherichia coli NCIM 2688 at 3 ug/ml measured after 8 hrs relative to control; assay type: functional; details: NCIM 2688, 8 h, read-out: GI
Procedure, shortened: (§3)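 Bacteria grown in LB at 37 °C and 180 rpm to OD 1. Compounds added to wells, then 0.1% inoculum of 1 OD culture (620 nm). Growth read as OD at 620 nm after 8 h for gram-negative and after 12 h for gram-positive strains.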

[4] = tested on: Mycobacterium tuberculosis; test: Growth inhibition of Mycobacterium bovis BCG ATCC 35743 at dormant stage at 10 ug/ml measured after 12 days by nitrate reductase dye based two fold dilution method relative to control; assay type: functional; details: BCG str. ATCC 35743, 288 h, read-out: GI; procedure, shortened: as §2
[5] = Selectivity index, ratio of GI50 for human PANC1 cells to MIC for Mycobacterium tuberculosis H37Ra ATCC 25177 at dormant stage; assay type: toxicity, cell-based, PANC-1; details: read-out: Selectivity Index
Procedure, shortened: (§4)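 SI is the cell-line GI50 divided by the dormant-stage mycobacterial MIC. […] THP-1 macrophages were PMA-differentiated for 24 h.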

[6] = Cytotoxicity against human THP1 cells measured after 48 hrs by MTT assay; assay type: toxicity, cell-based, THP-1
Procedure, shortened: (§5)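 MTT assay with 48 h compound exposure. THP-1 macrophages made by 24 h PMA treatment. Each concentration tested in triplicate in one experiment. % cytotoxicity = (control−test)/(control−blank)×100, with control = cells + DMSO and blank = medium without cells. IC50 from % survival versus concentration plots.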

[7] = tested on: Mycobacterium tuberculosis; test: Growth inhibition of Mycobacterium tuberculosis H37Ra ATCC 25177 at dormant stage at 0.78 ug/ml measured after 12 days by XTT dye based two fold dilution method relative to control; assay type: functional; details: H37Ra ATCC 25177, 288 h, read-out: GI; procedure, shortened: as §1
Pseudomonas fluorescens = test: Growth inhibition of Pseudomonas fluorescens NCIM 2036 at 10 ug/ml measured after 8 hrs relative to control; assay type: functional; details: NCIM 2036, 8 h, read-out: GI; procedure, shortened: as §3
[8] = tested on: Mycobacterium tuberculosis; test: Growth inhibition of Mycobacterium bovis BCG ATCC 35743 at dormant stage at 100 ug/ml measured after 12 days by nitrate reductase dye based two fold dilution method relative to control; assay type: functional; details: BCG str. ATCC 35743, 288 h, read-out: GI; procedure, shortened: as §2
Escherichia coli [9] = test: Antibacterial activity against Escherichia coli NCIM 2688 measured after 8 hrs; assay type: functional; details: NCIM 2688, 8 h; procedure, shortened: as §3
[10] = Antifungal activity against Cryptococcus neoformans NCIM 576 by standard agar method; assay type: functional
Procedure, shortened: (§6)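 MICs determined by standard agar method; DMSO as solvent control.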

[11] = tested on: Mycobacterium tuberculosis; test: Growth inhibition of Mycobacterium bovis BCG ATCC 35743 at active stage at 50 ug/ml measured after 8 days by nitrate reductase dye based two fold dilution method relative to control; assay type: functional; details: BCG str. ATCC 35743, 192 h, read-out: GI
[12] = tested on: Mycobacterium tuberculosis; test: Growth inhibition of Mycobacterium tuberculosis H37Ra ATCC 25177 at dormant stage at 100 ug/ml measured after 12 days by XTT dye based two fold dilution method relative to control; assay type: functional; details: H37Ra ATCC 25177, 288 h, read-out: GI; procedure, shortened: as §1
[13] = tested on: Mycobacterium tuberculosis; test: Growth inhibition of Mycobacterium bovis BCG ATCC 35743 at dormant stage measured after 12 days by nitrate reductase dye based two fold dilution method; assay type: functional; details: BCG str. ATCC 35743, 288 h; procedure, shortened: as §2
[14] = Selectivity index, ratio of GI50 for […]-differentiated human THP1 cells to MIC for Mycobacterium tuberculosis H37Ra ATCC 25177 at dormant stage; assay type: toxicity, cell-based, THP-1; details: read-out: Selectivity Index; procedure, shortened: as §4
[15] = Selectivity index, ratio of GI50 for human HeLa cells to MIC for Mycobacterium tuberculosis H37Ra ATCC 25177 at dormant stage; assay type: toxicity, cell-based; details: read-out: Selectivity Index; procedure, shortened: as §4
[16] = Cytotoxicity against human THP1 cells assessed as growth inhibition at 100 ug/ml measured after 48 hrs by MTT assay relative to control; assay type: toxicity, cell-based, THP-1; details: read-out: GI; procedure, shortened: as §5
[17] = tested on: Mycobacterium tuberculosis; test: Growth inhibition of Mycobacterium tuberculosis H37Ra ATCC 25177 at active stage at 25 ug/ml measured after 8 days by XTT dye based two fold dilution method relative to control; assay type: functional; details: H37Ra ATCC 25177, 192 h, read-out: GI; procedure, shortened: as §1
[18] = Antifungal activity against Fusarium oxysporum NCIM 1332 by standard agar method; assay type: functional; procedure, shortened: as §6
[19] = tested on: Mycobacterium tuberculosis; test: Growth inhibition of Mycobacterium bovis BCG ATCC 35743 at active stage at 1.56 ug/ml measured after 8 days by nitrate reductase dye based two fold dilution method relative to control; assay type: functional; details: BCG str. ATCC 35743, 192 h, read-out: GI; procedure, shortened: as §2
[20] = tested on: Mycobacterium tuberculosis; test: Growth inhibition of Mycobacterium bovis BCG ATCC 35743 at active stage at 3.13 ug/ml measured after 8 days by nitrate reductase dye based two fold dilution method relative to control; assay type: functional; details: BCG str. ATCC 35743, 192 h, read-out: GI; procedure, shortened: as §2
Aspergillus niger = test: Antifungal activity against Aspergillus niger NCIM 1196 by standard agar method; assay type: functional; procedure, shortened: as §6
Aspergillus flavus = test: Antifungal activity against Aspergillus flavus NCIM 539 by standard agar method; assay type: functional; procedure, shortened: as §6
[21] = tested on: Mycobacterium tuberculosis; test: Growth inhibition of Mycobacterium tuberculosis H37Ra ATCC 25177 at active stage at 100 ug/ml measured after 8 days by XTT dye based two fold dilution method relative to control; assay type: functional; details: H37Ra ATCC 25177, 192 h, read-out: GI; procedure, shortened: as §1
[22] = Cytotoxicity against human HeLa cells measured after 48 hrs by MTT assay; assay type: toxicity, cell-based
[23] = Selectivity index, ratio of GI50 for HUVEC to MIC for Mycobacterium tuberculosis H37Ra ATCC 25177 at dormant stage
[24] = tested on: Mycobacterium tuberculosis; test: Growth inhibition of Mycobacterium tuberculosis H37Ra ATCC 25177 at active stage at 12.5 ug/ml measured after 8 days by XTT dye based two fold dilution method relative to control; assay type: functional; details: H37Ra ATCC 25177, 192 h, read-out: GI
[25] = tested on: Mycobacterium tuberculosis; test: Growth inhibition of Mycobacterium bovis BCG ATCC 35743 at dormant stage at 6.25 ug/ml measured after 12 days by nitrate reductase dye based two fold dilution method relative to control; assay type: functional; details: BCG str. ATCC 35743, 288 h, read-out: GI; procedure, shortened: as §2
[26] = tested on: Mycobacterium tuberculosis; test: Growth inhibition of Mycobacterium bovis BCG ATCC 35743 at dormant stage at 3 ug/ml measured after 12 days by nitrate reductase dye based two fold dilution method relative to control; assay type: functional; details: BCG str. ATCC 35743, 288 h, read-out: GI; procedure, shortened: as §2
Staphylococcus aureus = test: Antibacterial activity against of Staphylococcus aureus NCIM 2010 measured after 12 hrs; assay type: functional; details: NCIM 2010, 12 h; procedure, shortened: as §3

Compound	inhibition of growth at 6.25 µg/mL [1] [%]	inhibition of growth at 30 µg/mL [2] [%]	inhibition of growth at 3 µg/mL (Escherichia coli [3]) [%]	inhibition of growth at 10 µg/mL [4] [%]	GI50 at 48 h [6] [µg/mL]	inhibition of growth at 0.78 µg/mL [7] [%]	inhibition of growth at 10 µg/mL (Pseudomonas fluorescens) [%]	inhibition of growth at 100 µg/mL [8] [%]	MIC (Escherichia coli [9]) [µg/mL]	MIC [10] [µg/mL]	inhibition of growth at 100 µg/mL [12] [%]	inhibition at 48 h, 100 ug/ml [16] [%]	inhibition of growth at 25 µg/mL [17] [%]	MIC [18] [µg/mL]	MIC (Aspergillus niger) [µg/mL]	MIC (Aspergillus flavus) [µg/mL]	inhibition of growth at 100 µg/mL [21] [%]	GI50 at 48 h [22] [µg/mL]	inhibition of growth at 12.5 µg/mL [24] [%]	inhibition of growth at 6.25 µg/mL [25] [%]	further results
COc1ccc2nc(Cl)c(/C=C3\SC(=S)NC3=O)cc2c1	55.2	-6.75	3.11	-14	> 100	-36	81.8	97.7	> 30	100 (≈ 297 µM)	91.6	26.3	90.2	125 (≈ 371 µM)	150 (≈ 445 µM)	100 (≈ 297 µM)	90.3	> 100	85.2	89.9	selectivity ratio [5]: 20.8; inhibition of growth at 50 µg/mL [11]: 97.3%; IC50 [13]: 2.9 µg/mL (≈ 8.61 µM); IC90 [13]: 6.8 µg/mL (≈ 20.2 µM); selectivity ratio [14]: 20.8; selectivity ratio [15]: 20.8; inhibition of growth at 1.56 µg/mL [19]: -39.1%; inhibition of growth at 3.13 µg/mL [20]: 14.9%; Selectivity Index [23]: 20.8; inhibition of growth at 3 µg/mL [26]: -46.3%; MIC (Staphylococcus aureus): 7.86 µg/mL (≈ 23.3 µM)
COc1ccc2cc(/C=C3\SC(=S)NC3=O)c(Cl)nc2c1	43.8	10.1	26.4	27.9	> 100	-29.8	43.5	99	> 30	50 (≈ 148 µM)	85.2	26.7	109	50 (≈ 148 µM)	75 (≈ 223 µM)	100 (≈ 297 µM)	96.4	> 100	83.1	94	inhibition of growth at 50 µg/mL [11]: 99.9%; inhibition of growth at 1.56 µg/mL [19]: -36.6%; inhibition of growth at 3.13 µg/mL [20]: 91.5%; inhibition of growth at 3 µg/mL [26]: -7.94%; MIC (Staphylococcus aureus): > 30 µg/mL
O=C(O)CN1C(=O)/C(=C/c2cc3cc(F)ccc3nc2Cl)SC1=S	11.3	28.2	-2.27	43.1	> 100	-24	1.08	98.2	> 30	25 (≈ 65.3 µM)	119	27.6	10.4	25 (≈ 65.3 µM)	25 (≈ 65.3 µM)	100 (≈ 261 µM)	100	> 100	-3.91	100	IC50 [13]: > 30 µg/mL; IC90 [13]: > 30 µg/mL; inhibition of growth at 3 µg/mL [26]: 23.9%; MIC (Staphylococcus aureus): > 30 µg/mL
